Compound activity (PubChem BioAssay)
C8 TRAIL sens = sensitizes caspase-8 expressing cells to TRAIL | NB7+C8 cells + TRAIL, ATPlite viability luminescence | inhibition (viability loss, TRAIL sensitization), % at 10 µM | 360,000 compounds, 1% hits;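 active = compounds causing at least 50% loss of cell viability in the single-dose screen, relative to plate controls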
Wee1 degr inh = human Wee1 degradation inhibition, primary screen. 220,000 compounds, 1.2% hits. P30291. reporter increase, % at 5 µM. HeLa Luc-Wee1K328M stability, luciferase luminescence; 100% = proteasome inhibitor MG132 effect;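 active = activation above the mean of all tested compounds plus 3 SD, set per screening run, cut at about 8.8% in these data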;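 note: cells exposed to compound for 20 h before luminescence read; 0% = DMSO alone and 100% = MG132 at 30 µM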
FLuc stim CS = firefly luciferase counter-screen for stimulation assays; ATPlite luciferase biochemical, luminescence, 10 min; 0 = ATP-free wells, 1 = DMSO control; activation factor at 10 µM; P08659; 200,000 tested, under 10 active;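 active = luciferase activation factor, scaled between plate controls, of at least 2 with compound at 10 µM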
Target sequence (P08659 whole entry, looked up): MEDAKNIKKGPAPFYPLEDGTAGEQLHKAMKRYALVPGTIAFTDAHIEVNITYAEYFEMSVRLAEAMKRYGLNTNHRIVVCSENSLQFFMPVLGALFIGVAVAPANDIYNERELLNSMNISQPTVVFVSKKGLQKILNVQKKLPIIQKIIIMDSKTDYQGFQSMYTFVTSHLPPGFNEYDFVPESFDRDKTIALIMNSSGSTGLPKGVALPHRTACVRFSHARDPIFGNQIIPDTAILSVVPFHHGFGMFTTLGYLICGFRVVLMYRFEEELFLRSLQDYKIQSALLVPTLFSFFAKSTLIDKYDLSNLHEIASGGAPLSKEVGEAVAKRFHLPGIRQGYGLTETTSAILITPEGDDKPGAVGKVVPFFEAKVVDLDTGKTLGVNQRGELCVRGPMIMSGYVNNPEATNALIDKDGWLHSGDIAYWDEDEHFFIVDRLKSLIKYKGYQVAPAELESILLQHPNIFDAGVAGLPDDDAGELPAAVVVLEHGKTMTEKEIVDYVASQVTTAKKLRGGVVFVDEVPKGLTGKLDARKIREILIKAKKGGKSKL
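test system = cell-free luciferase reagent | medium = PBS as buffer for the ATP substrate | dosing = test compounds dosed from 2 mM stocks in 100% DMSO | incubation = 10 min at ambient temperature | detection = luminescence measurement of luciferase light output | benchmarks = low control with PBS replacing ATP, high control enzyme plus ATP without compound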
PKD1 inh = blocks activity of human protein kinase D1 | Q15139 | 200,000 compounds, 0.056% hits | inhibition, % (concentration not given with the values) | PKD1 kinase fluorescence polarization assay; in the data active = inhibition above about 50%
FLuc inh counter = inhibits firefly luciferase, flagging false hits in luciferase inhibition screens; 200,000 compounds, 1.5% hits; inhibition, % at 10 µM; ATPLite firefly luciferase biochemical luminescence, 10 min;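 active = inhibition above about 50% when tested at 10 µM, limit read from the data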
PPC-1+TRAIL kill = compounds killing PPC-1 cancer cells with TRAIL present (potentiator screen, no TRAIL-free arm); PPC-1 cells + TRAIL, ATPLite viability luminescence; cell killing (% activity), % at 4 µM or 5 µM; 220,000 compounds, 0.41% hits; AID 1443;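 active = cell killing above 50% in the first pass at 4 µM, then a duplicate retest at 5 µM averaging 50% or more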;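 note: plate controls were cells with TRAIL plus DMSO for no effect and medium-only wells lacking cells for full effect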
* marks the source's active call; other numbers are inactive results. Shown are actives, neighbours in structure and some others; about 2.2% of the full set was active somewhere.

What do the screens show for `COc1cc(NC(=O)c2cc3sccc3n2C)cc(OC)c1`?
C8 TRAIL sens: 4; Wee1 degr inh: 9.0*; FLuc stim CS: 0.8; PKD1 inh: -6; FLuc inh counter: 20; PPC-1+TRAIL kill: -4

Results for CC(C)Cn1c(SCC(=O)O)nnc1-c1cccc(S(=O)(=O)N2CCOCC2)c1 ?
C8 TRAIL sens: -8

How did CCCN(CCC)c1ccc(/C=C/c2ccc3cc(OCC)ccc3n2)cc1 do in these assays?
C8 TRAIL sens: 4; Wee1 degr inh: 1; PPC-1+TRAIL kill: 15

What do the screens show for `COc1cccc(NC(=O)C2(C)CCN2Cc2ccc(SC)cc2)c1` (configuration not stated)?
C8 TRAIL sens: -8

What do the screens show for `Cc1ccc(CONC(=O)c2ccccc2)cc1`?
C8 TRAIL sens: 10; Wee1 degr inh: -1; PPC-1+TRAIL kill: 12

How did C=C(C)CSc1nnc2n(C)c(=O)c3c4c(sc3n12)CCC4 do in these assays?
C8 TRAIL sens: 55*; Wee1 degr inh: 4; FLuc stim CS: 1; PKD1 inh: 1; FLuc inh counter: -4; PPC-1+TRAIL kill: 0

What do the screens show for `COc1ccc(CC2(CO)CCN(Cc3cccn3-c3ccccn3)CC2)cc1`?
C8 TRAIL sens: -13; Wee1 degr inh: -3; FLuc stim CS: 1.1; PKD1 inh: 7; FLuc inh counter: -7; PPC-1+TRAIL kill: 18

How did COc1ccc(CN(CCC(c2ccccc2)c2ccc(OC(C)C)cc2)C(=O)CCl)cc1OC (configuration not stated) do in these assays?
C8 TRAIL sens: 96*; Wee1 degr inh: 2; FLuc stim CS: 1.1; PKD1 inh: -13; FLuc inh counter: -6; PPC-1+TRAIL kill: 4

What do the screens show for `O=C(Nc1ccc(Cl)cn1)c1cc2ccccc2o1`?
C8 TRAIL sens: 42; Wee1 degr inh: 4; FLuc stim CS: 0.4; PKD1 inh: 0; FLuc inh counter: 64*; PPC-1+TRAIL kill: 22

How did Clc1ccc(-c2nnc3n2CCCCC3)cc1 do in these assays?
C8 TRAIL sens: 1; Wee1 degr inh: -2; FLuc stim CS: 1; PKD1 inh: -4; FLuc inh counter: -4; PPC-1+TRAIL kill: 18

What do the screens show for `Cc1cc2nn(-c3cccc4ccccc34)nc2cc1N`?
C8 TRAIL sens: -5; Wee1 degr inh: 3; FLuc stim CS: 1; PKD1 inh: 1; FLuc inh counter: -3; PPC-1+TRAIL kill: 23

What do the screens show for `O=C(CN1CCN(S(=O)(=O)c2ccc(F)cc2)CC1)Nc1ccc2c(c1)OCCO2`?
C8 TRAIL sens: 2; Wee1 degr inh: -2; FLuc stim CS: 1; PKD1 inh: -8; FLuc inh counter: -4; PPC-1+TRAIL kill: 16

What do the screens show for `COc1ccc(NC(=O)N2CCN(C(=O)C3CCCO3)CC2)cc1` (configuration not stated)?
C8 TRAIL sens: -13

Results for COc1cc(/C=C2\SC(c3ccc(C)cc3)=NC2=O)cc(OC)c1O ?
C8 TRAIL sens: 13; Wee1 degr inh: -1; FLuc stim CS: 0.6; PKD1 inh: -16; FLuc inh counter: 36; PPC-1+TRAIL kill: -1

Results for Cc1ccc(N=Nc2ccc(O)c(/C=N\NC(=O)c3ccc(N)cc3)c2)cc1C ?
C8 TRAIL sens: -8; Wee1 degr inh: 9.5*; FLuc stim CS: 1; PKD1 inh: 3; FLuc inh counter: -3; PPC-1+TRAIL kill: -9

Results for O=c1cc(-c2cccc(F)c2)oc2ccccc12 ?
C8 TRAIL sens: 13

What do the screens show for `CCCC(=O)Nc1nc2ccc(OCC)cc2s1`?
C8 TRAIL sens: 21; Wee1 degr inh: -1; FLuc stim CS: 0.8; PKD1 inh: -15; FLuc inh counter: 15; PPC-1+TRAIL kill: 0

How did COc1ccc(/C=N/NC(=O)c2ccc3c(c2)OCCO3)cc1[N+](=O)[O-] do in these assays?
C8 TRAIL sens: 3; Wee1 degr inh: 2; FLuc stim CS: 1.1; PKD1 inh: -5; FLuc inh counter: -6; PPC-1+TRAIL kill: 16

Results for Cn1nccc1C(=O)Oc1cccc(/C=N/NC(=O)c2ccccc2O)c1 ?
C8 TRAIL sens: 53*; Wee1 degr inh: 0; FLuc stim CS: 0.6; PKD1 inh: 5; FLuc inh counter: 43; PPC-1+TRAIL kill: 36

Results for Nc1ccccc1C#Cc1ccc([N+](=O)[O-])cc1 ?
C8 TRAIL sens: 26

What do the screens show for `CCCCc1cc(=O)oc2cc(OCC(=O)NC3CCN(Cc4ccccc4)CC3)ccc12`?
C8 TRAIL sens: 16

What do the screens show for `Cc1cc(N2CCN(C(=O)c3ccco3)CC2)n2nc(-c3cccc(Cl)c3)cc2n1`?
C8 TRAIL sens: 23; Wee1 degr inh: 9.2*; FLuc stim CS: 1.1; PKD1 inh: -12; FLuc inh counter: -6; PPC-1+TRAIL kill: -3

Results for C=C1C(=O)CC2=C1[C@](Cc1ccc(F)cc1)(C(=O)OC)N(C(=O)c1ccccc1)C2 ?
C8 TRAIL sens: 7

What do the screens show for `CCCCCCCNC(=O)C1(CC2CC(c3cccc(Br)c3)=NO2)CCNCC1` (configuration not stated)?
C8 TRAIL sens: 87*

Results for COc1ccc(OCC(=O)Nc2ccc3c(c2)nc(CCN2CCOCC2)n3C)cc1 ?
C8 TRAIL sens: -7; Wee1 degr inh: 9.1*; FLuc stim CS: 1.1; PKD1 inh: 0; FLuc inh counter: -8; PPC-1+TRAIL kill: 2

How did CC(Sc1ccc(S(=O)(=O)N2CCN(C)CC2)cn1)C(=O)NC1CCCCC1 (configuration not stated) do in these assays?
C8 TRAIL sens: 11

What do the screens show for `Cc1ccc(NC(=O)c2cccnc2)cc1C`?
C8 TRAIL sens: 11

How did CC(=O)CCc1c(C)[nH]c2ccc(NC(C)=O)cc2c1=O do in these assays?
C8 TRAIL sens: -23; Wee1 degr inh: 4; FLuc stim CS: 1; PKD1 inh: -4; FLuc inh counter: -3; PPC-1+TRAIL kill: -1

What do the screens show for `COc1ccc(NC(=O)COC(=O)CNC(=O)COc2ccccc2)cc1OC`?
C8 TRAIL sens: -4

How did COC(=O)c1c[nH]c2c1-c1cc(C(=O)OCc3ccccc3)n(S(=O)(=O)c3ccc(C)cc3)c1C(=O)C2=O do in these assays?
C8 TRAIL sens: 70*

What do the screens show for `CCSc1nc2c(c(=O)n1CC)SC(C)C2` (configuration not stated)?
C8 TRAIL sens: -12; Wee1 degr inh: 0; FLuc stim CS: 1.1; PKD1 inh: -12; FLuc inh counter: -6; PPC-1+TRAIL kill: 14

Results for CCOc1ccc(C(=O)Nc2nnn(CC)n2)cc1 ?
C8 TRAIL sens: 37; Wee1 degr inh: -3; FLuc stim CS: 0.4; PKD1 inh: -5; FLuc inh counter: 60*; PPC-1+TRAIL kill: -4

Results for O=C(CCl)Nc1ccc(-c2ccccc2)cc1 ?
C8 TRAIL sens: 57*; Wee1 degr inh: -3; FLuc stim CS: 1.1; PKD1 inh: 1; FLuc inh counter: -7; PPC-1+TRAIL kill: 26

What do the screens show for `C=CCn1c(COc2ccc(Cl)cc2)nnc1SCC(=O)c1c(N)n(C)c(=O)n(C)c1=O`?
C8 TRAIL sens: -9; Wee1 degr inh: 10*; FLuc stim CS: 1; PKD1 inh: 1; FLuc inh counter: -4; PPC-1+TRAIL kill: 18

How did CC(C)c1ccc(OCC(=O)NC2=NCCS2)cc1 do in these assays?
C8 TRAIL sens: 6; Wee1 degr inh: 4; FLuc stim CS: 0.4; PKD1 inh: -2; FLuc inh counter: 57*; PPC-1+TRAIL kill: 20

How did O=C(CSc1ccc(C(F)(F)F)cc1[N+](=O)[O-])Nc1ccccc1 do in these assays?
C8 TRAIL sens: 3; Wee1 degr inh: -2; FLuc stim CS: 1; PKD1 inh: -16; FLuc inh counter: -4; PPC-1+TRAIL kill: 9

What do the screens show for `c1ccc2c(c1)COc1c3cc4c(cc3nn1-2)OCO4`?
C8 TRAIL sens: 59*

How did CCOc1ccc(C(=O)COC(=O)c2nc3nccc(C)n3n2)cc1 do in these assays?
C8 TRAIL sens: -2

How did Cn1c(Cn2c3ccccc3c3ccccc32)n[nH]c1=S do in these assays?
C8 TRAIL sens: 0; Wee1 degr inh: 9.4*; PPC-1+TRAIL kill: 7

How did CCOC(=O)c1ccc(NC(=O)c2nc(S(=O)(=O)Cc3ccccc3)ncc2Cl)cc1 do in these assays?
C8 TRAIL sens: 78*

What do the screens show for `Cc1c(Cl)cccc1-n1c(SCC(=O)N2CCC(C(=O)O)CC2)nnc1-c1ccncc1`?
C8 TRAIL sens: -11; Wee1 degr inh: 0; FLuc stim CS: 1.1; PKD1 inh: 4; FLuc inh counter: -6; PPC-1+TRAIL kill: 0
